Source: ChEMBL document CHEMBL1811814, “Synthesis and evaluation of indole, pyrazole, chromone and pyrimidine based conjugates for tumor growth inhibitory activities--development of highly efficacious cytotoxic agents” (Eur J Med Chem, 2010)

Assays:
Assay type in all cases: functional
Design in all cases: scale not given: the % may be the effect or the level left
CCRF-CEM = experiment: Growth inhibition of human CCRF-CEM cells assessed tumor cell growth at 10^-5 M
Outline: (§1)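 NCI 60-human-tumor-cell-line panel screen. Each compound was tested at a single concentration of 10^-5 M, and percent growth of tumor cells was recorded for each cell line. Growth inhibition was expressed from these percent-growth values.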

HL-60(TB) = experiment: Growth inhibition of human HL-60(TB) cells assessed tumor cell growth at 10^-5 M
Outline: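 HL-60(TB), part of the 60-line panel, tested at a single concentration of 10^-5 M. The read-out is percent tumor cell growth relative to untreated growth.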

K562 = experiment: Growth inhibition of human K562 cells assessed tumor cell growth at 10^-5 M; outline: as §1
MOLT-4 = experiment: Growth inhibition of human MOLT4 cells assessed tumor cell growth at 10^-5 M; outline: as §1
[1] = Growth inhibition of human […] cells assessed tumor cell growth at 10^-5 M; outline: as §1
SR = experiment: Growth inhibition of human SR cells assessed tumor cell growth at 10^-5 M
Outline: (§2)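 Single-dose screen at 10^-5 M across the 60 human tumor cell line panel, run to NCI standards. The value is the percent growth of each cell line in the presence of compound. Compounds active at this dose moved on to five-concentration testing (10^-4 to 10^-8 M).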

A549 = experiment: Growth inhibition of human A549 cells assessed tumor cell growth at 10^-5 M; outline: as §1
EKVX = experiment: Growth inhibition of human EKVX cells assessed tumor cell growth at 10^-5 M; outline: as §1
HOP-62 = experiment: Growth inhibition of human HOP62 cells assessed tumor cell growth at 10^-5 M; outline: as §1
HOP-92 = experiment: Growth inhibition of human HOP92 cells assessed tumor cell growth at 10^-5 M; outline: as §1
NCI-H226 = experiment: Growth inhibition of human NCI-H226 cells assessed tumor cell growth at 10^-5 M; outline: as §1
NCI-H23 = experiment: Growth inhibition of human NCI-H23 cells assessed tumor cell growth at 10^-5 M; outline: as §1
NCI-H322M = experiment: Growth inhibition of human NCI-H322M cells assessed tumor cell growth at 10^-5 M; outline: as §1
HCC 2998 = experiment: Growth inhibition of human HCC2998 cells assessed tumor cell growth at 10^-5 M; outline: as §1
HCT-116 = experiment: Growth inhibition of human HCT116 cells assessed tumor cell growth at 10^-5 M; outline: as §1
HCT-15 = experiment: Growth inhibition of human HCT15 cells assessed tumor cell growth at 10^-5 M; outline: as §1
HT-29 = experiment: Growth inhibition of human HT-29 cells assessed tumor cell growth at 10^-5 M; outline: as §1
KM12 = experiment: Growth inhibition of human KM12 cells assessed tumor cell growth at 10^-5 M; outline: as §1
SW-620 = experiment: Growth inhibition of human SW620 cells assessed tumor cell growth at 10^-5 M; outline: as §2
SF-268 = experiment: Growth inhibition of human SF268 cells assessed tumor cell growth at 10^-5 M; outline: as §1
SNB-75 = experiment: Growth inhibition of human SNB75 cells assessed tumor cell growth at 10^-5 M; outline: as §2
U-251 = experiment: Growth inhibition of human U251 cells assessed tumor cell growth at 10^-5 M; outline: as §2
LOX IMVI = experiment: Growth inhibition of human LOXIMVI cells assessed tumor cell growth at 10^-5 M; outline: as §1
Malme-3M = experiment: Growth inhibition of human MALME-3M cells assessed tumor cell growth at 10^-5 M; outline: as §1
M14 = experiment: Growth inhibition of human M14 cells assessed tumor cell growth at 10^-5 M; outline: as §1
MDA-MB-435 = experiment: Growth inhibition of human MDA-MB-435 cells assessed tumor cell growth at 10^-5 M; outline: as §1
SK-MEL-2 = experiment: Growth inhibition of human SK-MEL-2 cells assessed tumor cell growth at 10^-5 M; outline: as §1
SK-MEL-28 = experiment: Growth inhibition of human SK-MEL-28 cells assessed tumor cell growth at 10^-5 M; outline: as §1
UACC-257 = experiment: Growth inhibition of human UACC257 cells assessed tumor cell growth at 10^-5 M; outline: as §2
UACC-62 = experiment: Growth inhibition of human UACC62 cells assessed tumor cell growth at 10^-5 M; outline: as §2
IGROV-1 = experiment: Growth inhibition of human IGROV1 cells assessed tumor cell growth at 10^-5 M; outline: as §1
OVCAR-3 = experiment: Growth inhibition of human OVCAR3 cells assessed tumor cell growth at 10^-5 M; outline: as §1
OVCAR-4 = experiment: Growth inhibition of human OVCAR4 cells assessed tumor cell growth at 10^-5 M; outline: as §1
OVCAR-5 = experiment: Growth inhibition of human OVCAR5 cells assessed tumor cell growth at 10^-5 M; outline: as §1
OVCAR-8 = experiment: Growth inhibition of human OVCAR8 cells assessed tumor cell growth at 10^-5 M; outline: as §1
NCI/ADR-RES = experiment: Growth inhibition of human NCI/ADR-RES cells assessed tumor cell growth at 10^-5 M; outline: as §1
786-0 = experiment: Growth inhibition of human 786-0 cells assessed tumor cell growth at 10^-5 M; outline: as §1
A498 = experiment: Growth inhibition of human A498 cells assessed tumor cell growth at 10^-5 M; outline: as §1
ACHN = experiment: Growth inhibition of human ACHN cells assessed tumor cell growth at 10^-5 M; outline: as §1
CAKI-1 = experiment: Growth inhibition of human Caki1 cells assessed tumor cell growth at 10^-5 M; outline: as §1
RXF 393 = experiment: Growth inhibition of human RXF393 cells assessed tumor cell growth at 10^-5 M; outline: as §1
SN12C = experiment: Growth inhibition of human SN12C cells assessed tumor cell growth at 10^-5 M; outline: as §1
UO-31 = experiment: Growth inhibition of human UO31 cells assessed tumor cell growth at 10^-5 M; outline: as §2
PC-3 = experiment: Growth inhibition of human PC3 cells assessed tumor cell growth at 10^-5 M; outline: as §1
DU-145 = experiment: Growth inhibition of human DU145 cells assessed tumor cell growth at 10^-5 M; outline: as §1
MDA-MB-231 = experiment: Growth inhibition of human MDA-MB-231 cells assessed tumor cell growth at 10^-5 M; outline: as §1
[2] = Growth inhibition of human Hs 578T cells assessed tumor cell growth at 10^-5 M; outline: as §1
BT-549 = experiment: Growth inhibition of human BT549 cells assessed tumor cell growth at 10^-5 M; outline: as §1
MDA-MB-468 = experiment: Growth inhibition of human MDA-MB-468 cells assessed tumor cell growth at 10^-5 M; outline: as §1
NCI-H460 = experiment: Growth inhibition of human NCI-H460 cells assessed tumor cell growth at 10^-5 M; outline: as §1
NCI-H522 = experiment: Growth inhibition of human NCI-H522 cells assessed tumor cell growth at 10^-5 M; outline: as §1
COLO 205 = experiment: Growth inhibition of human COLO205 cells assessed tumor cell growth at 10^-5 M; outline: as §1
SF-295 = experiment: Growth inhibition of human SF295 cells assessed tumor cell growth at 10^-5 M; outline: as §1
SF-539 = experiment: Growth inhibition of human SF539 cells assessed tumor cell growth at 10^-5 M; outline: as §1
SNB-19 = experiment: Growth inhibition of human SNB19 cells assessed tumor cell growth at 10^-5 M; outline: as §2
SK-MEL-5 = experiment: Growth inhibition of human SK-MEL-5 cells assessed tumor cell growth at 10^-5 M; outline: as §1
SK-OV-3 = experiment: Growth inhibition of human SKOV3 cells assessed tumor cell growth at 10^-5 M; outline: as §1
TK-10 = experiment: Growth inhibition of human TK10 cells assessed tumor cell growth at 10^-5 M; outline: as §2
MCF7 = experiment: Growth inhibition of human MCF7 cells assessed tumor cell growth at 10^-5 M; outline: as §1
T47D = experiment: Growth inhibition of human T47D cells assessed tumor cell growth at 10^-5 M; outline: as §2

`CN1C(=O)C(=Cc2coc3ccccc3c2=O)C(=O)N(C)C1=O` gave an Activity (CCRF-CEM) of 97.29%, an Activity (HL-60(TB)) of 92.68% and an Activity (K562) of 105.28%. The Activity (MOLT-4) was 81.25%, the Activity [1] was 62.63% and the Activity (SR) was 72.89%. For the same compound, the Activity (A549) was 104.96%, the Activity (EKVX) was 98.76% and the Activity (HOP-62) was 84.39%. The Activity (HOP-92) was 87.53%, the Activity (NCI-H226) was 87.83% and the Activity (NCI-H23) was 84.27%. It also gave an Activity (NCI-H322M) of 115.86%, an Activity (HCC 2998) of 99.12% and an Activity (HCT-116) of 85.46%. For the same compound, the Activity (HCT-15) was 82.74%, the Activity (HT-29) was 112.32% and the Activity (KM12) was 109.04%. It also gave an Activity (SW-620) of 102.73%, an Activity (SF-268) of 98.13% and an Activity (SNB-75) of 85.44%. The Activity (U-251) was 93.36%, the Activity (LOX IMVI) was 89.46% and the Activity (Malme-3M) was 137.21%. For the same compound, the Activity (M14) was 90.53%, the Activity (MDA-MB-435) was 104.58% and the Activity (SK-MEL-2) was 95.42%. The Activity (SK-MEL-28) was 108.31%, the Activity (UACC-257) was 94.47% and the Activity (UACC-62) was 87.77%. It also gave an Activity (IGROV-1) of 95.15%, an Activity (OVCAR-3) of 103.79% and an Activity (OVCAR-4) of 97.92%. The Activity (OVCAR-5) was 92.09%, the Activity (OVCAR-8) was 86.75% and the Activity (NCI/ADR-RES) was 85.24%. For the same compound, the Activity (786-0) was 95.26%, the Activity (A498) was 120.85% and the Activity (ACHN) was 93.31%. It also gave an Activity (CAKI-1) of 105.77%, an Activity (RXF 393) of 91.99% and an Activity (SN12C) of 88.79%. It also gave an Activity (UO-31) of 67.73%, an Activity (PC-3) of 94.7% and an Activity (DU-145) of 106.58%. It also gave an Activity (MDA-MB-231) of 96.45%, an Activity [2] of 96.44% and an Activity (BT-549) of 87.93%. For the same compound, the Activity (MDA-MB-468) was 104.25%.
`Cc1ccc(S(=O)(=O)N2C(=O)/C(=C\c3cn(S(=O)(=O)c4ccc(C)cc4)c4ccccc34)c3ccccc32)cc1` showed an Activity (HL-60(TB)) of 85.6%, an Activity (K562) of 83.9% and an Activity (MOLT-4) of 90.4%. For the same compound, the Activity [1] was 92.6%, the Activity (SR) was 70.4% and the Activity (A549) was 87.4%. The Activity (EKVX) was 99.9%, the Activity (HOP-62) was 80.2% and the Activity (NCI-H226) was 97.5%. For the same compound, the Activity (NCI-H23) was 96.5%, the Activity (NCI-H322M) was 102.4% and the Activity (NCI-H460) was 93.2%. It also gave an Activity (NCI-H522) of 49.7%, an Activity (COLO 205) of 107.3% and an Activity (HCT-116) of 83.1%. For the same compound, the Activity (HCT-15) was 97.4%, the Activity (HT-29) was 90% and the Activity (KM12) was 103.9%. It also gave an Activity (SW-620) of 94.8%, an Activity (SF-268) of 84.9% and an Activity (SF-295) of 91.8%. It also gave an Activity (SF-539) of 88%, an Activity (SNB-19) of 82.9% and an Activity (SNB-75) of 40.2%. The Activity (U-251) was 76.2%, the Activity (LOX IMVI) was 82.3% and the Activity (Malme-3M) was 97.7%. For the same compound, the Activity (M14) was 100.7%, the Activity (MDA-MB-435) was 109.2% and the Activity (SK-MEL-2) was 68.1%. The Activity (SK-MEL-28) was 100.5%, the Activity (SK-MEL-5) was 98.1% and the Activity (UACC-62) was 82.1%. The Activity (IGROV-1) was 105%, the Activity (OVCAR-3) was 107.8% and the Activity (OVCAR-4) was 100.5%. For the same compound, the Activity (OVCAR-5) was 96.2%, the Activity (OVCAR-8) was 76% and the Activity (NCI/ADR-RES) was 95.6%. The Activity (SK-OV-3) was 81%, the Activity (786-0) was 71.2% and the Activity (A498) was 96.8%. For the same compound, the Activity (ACHN) was 91.3%, the Activity (CAKI-1) was 89.6% and the Activity (RXF 393) was 77%. The Activity (SN12C) was 98.9%, the Activity (TK-10) was 65.5% and the Activity (UO-31) was 77.1%. The Activity (PC-3) was 71.7%, the Activity (DU-145) was 100% and the Activity (MCF7) was 93.9%. The Activity (MDA-MB-231) was 84.2%, the Activity [2] was 74.8% and the Activity (T47D) was 94.8%. It also gave an Activity (MDA-MB-468) of 103.8%.
